Test system: urinary excretion of uric acid
Assay: Pharmacodynamics: urinary uric acid excretion
Type: in vivo, human
Details: for CLUR0–24 / FEUA0–24: mean (95% CI); for percent change from baseline in AeUR over 0–6 hours: non-Asian subjects
How it was run: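 Total-catch urine was collected at 6- or 12-h intervals from predose to 72 h after dosing on days 1 (fasted ≥10 h, no food 4 h postdose) and 12, and to 24 h on day 6 (fed). Urine uric acid, urine creatinine and serum creatinine were measured. CLUR0–24 = urinary uric acid amount ÷ urate AUC0–24. FEUA0–24 = CLUR0–24 ÷ creatinine clearance × 100.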

[1] = Japanese subjects, 2.5 mg multiple dose, fed
[2] = Japanese subjects, 2.5 mg single dose, fasted
[3] = Japanese subjects, 2.5 mg single dose, fed
[4] = Japanese subjects, 5 mg multiple dose, fed
[5] = Japanese subjects, 5 mg single dose, fasted
[6] = Japanese subjects, 5 mg single dose, fed
[7] = Japanese subjects, 10 mg multiple dose, fed
[8] = Japanese subjects, 10 mg single dose, fasted
[9] = Japanese subjects, 10 mg single dose, fed
[10] = Japanese subjects, 15 mg multiple dose, fed
[11] = Japanese subjects, 15 mg single dose, fasted
[12] = Japanese subjects, 15 mg single dose, fed
[13] = Non-Asian subjects, 10 mg multiple dose, fed
[14] = Non-Asian subjects, 10 mg single dose, fasted
[15] = Non-Asian subjects, 10 mg single dose, fed

CC(C)(Sc1ccncc1-c1ccc(C#N)c2ccccc12)C(=O)O [verinurad]
CLUR0–24 [1]: 12.2 (10.3–14.2) mL/min
FEUA0–24 [1]: 7.57 (6.74–8.41) %
CLUR0–24 [2]: 7.82 (6.90–8.74) mL/min
FEUA0–24 [2]: 7.72 (6.01–9.43) %
CLUR0–24 [3]: 11.4 (9.74–13.0) mL/min
FEUA0–24 [3]: 7.75 (6.80–8.70) %
percent change from baseline in AeUR, 0–6 hour interval (Japanese subjects, 2.5 mg, day 1 (fasted)): 18%
percent change from baseline in AeUR, 0–6 hour interval (Japanese subjects, 2.5 mg, day 6 (fed)): 62%
percent change from baseline in AeUR, 0–6 hour interval (Japanese subjects, 2.5 mg, day 12 (steady-state, fed)): −17%
CLUR0–24 [4]: 13.7 (9.35–18.1) mL/min
FEUA0–24 [4]: 14.5 (9.93–19.1) %
CLUR0–24 [5]: 10.9 (8.88–12.9) mL/min
FEUA0–24 [5]: 9.05 (7.20–10.9) %
CLUR0–24 [6]: 16.0 (11.7–20.3) mL/min
FEUA0–24 [6]: 11.2 (7.42–14.9) %
percent change from baseline in AeUR, 0–6 hour interval (Japanese subjects, 5 mg, day 1 (fasted)): 59%
percent change from baseline in AeUR, 0–6 hour interval (Japanese subjects, 5 mg, day 6 (fed)): 114%
percent change from baseline in AeUR, 0–6 hour interval (Japanese subjects, 5 mg, day 12 (steady-state, fed)): −35%
CLUR0–24 [7]: 19.7 (16.7–22.7) mL/min
FEUA0–24 [7]: 13.7 (10.8–16.6) %
CLUR0–24 [8]: 14.3 (10.7–17.9) mL/min
FEUA0–24 [8]: 10.8 (7.87–13.6) %
CLUR0–24 [9]: 16.0 (9.88–22.1) mL/min
FEUA0–24 [9]: 20.5 (11.3–29.6) %
percent change from baseline in AeUR, 0–6 hour interval (Japanese subjects, 10 mg, day 1 (fasted)): 114%
percent change from baseline in AeUR, 0–6 hour interval (Japanese subjects, 10 mg, day 6 (fed)): 131%
percent change from baseline in AeUR, 0–6 hour interval (Japanese subjects, 10 mg, day 12 (steady-state, fed)): −33%
CLUR0–24 [10]: 23.9 (14.9–32.9) mL/min
FEUA0–24 [10]: 16.0 (10.7–21.2) %
CLUR0–24 [11]: 15.0 (6.40–23.6) mL/min
FEUA0–24 [11]: 14.5 (7.08–22.0) %
CLUR0–24 [12]: 12.1 (4.04–20.2) mL/min
FEUA0–24 [12]: 9.61 (2.96–16.3) %
percent change from baseline in AeUR, 0–6 hour interval (Japanese subjects, 15 mg, day 1 (fasted)): 77%
percent change from baseline in AeUR, 0–6 hour interval (Japanese subjects, 15 mg, day 6 (fed)): 49%
percent change from baseline in AeUR, 0–6 hour interval (Japanese subjects, 15 mg, day 12 (steady-state, fed)): 6%
CLUR0–24 [13]: 20.6 (13.7–27.4) mL/min
FEUA0–24 [13]: 13.2 (8.45–17.9) %
CLUR0–24 [14]: 15.3 (7.35–23.3) mL/min
FEUA0–24 [14]: 10.4 (4.84–16.0) %
CLUR0–24 [15]: 18.6 (8.95–28.2) mL/min
FEUA0–24 [15]: 11.7 (6.44–17.0) %
percent change from baseline in AeUR over 0–6 hours (10 mg, day 1): 70%
percent change from baseline in AeUR over 0–6 hours (10 mg, day 6): 141%
percent change from baseline in AeUR over 0–6 hours (10 mg, day 12): -41%
